Active and inactive are the calls of the source. The calls are words filed in the database; no cut-off is given here.
Assays:
PC-3 [1] = experiment: Induction of oxidative stress in human PC3 cells assessed as total GSH levels at 5 uM treated 24 hrs post NAC addition measured after 24 hrs by spectrophotometric analysis (reference value: 3.04 +/- 0.51 microg/mg); assay type: functional
In short: (§1)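 Cells were pretreated 24 h with 5 mM NAC, then exposed 24 h to test compound at 5 µM. Controls received 0.1% DMSO. Extracts were prepared by sonication and HClO4 precipitation, then neutralized with KOH. Total glutathione was read by DTNB/glutathione reductase/NADPH rate at 412 nm. GSSG was measured after 4-vinylpyridine (0.1%, 1 h, RT) and GSH derived by difference. Values are normalized to protein, triplicates, three independent runs.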

PC-3 [2] = experiment: Antiproliferative activity against human PC3 cells after 72 hrs by MTT assay; assay type: functional, cell-based; settings: PC-3, 72 h
In short: (§2)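 MTT reduction: cancer lines plated at 0.7×10^5 to 0.3×10^6 cells/well, V79 and L929 fibroblasts at 0.5×10^5 cells/well. Compounds in DMSO (0.1%) were given for 24 h at 0.04–40.92 µM or 72 h at 0.04–8.19 µM. Fresh medium with 0.5 mg/mL MTT was added for 3 h, then formazan was dissolved in DMSO and read at 595 nm as % of control. IC50 came from nonlinear regression with 95% CI. Doxorubicin (0.001–1.06 µM) was the positive control. Triplicate, ≥3 repeats.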

SF-295 [3] = experiment: Antiproliferative activity against human SF295 cells after 72 hrs by MTT assay; assay type: functional, cell-based; settings: SF-295, 72 h; in short: as §2
V79 = experiment: Antiproliferative activity against chinese hamster V79 cells after 72 hrs by MTT assay; assay type: cell-based; settings: Cricetulus griseus, V79, 72 h; in short: as §2
[4] = Selective index, ratio of IC50 for chinese hamster V79 cells to IC50 for human SF295 cells
In short: (§3)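 Selectivity index is the ratio of the IC50 in a non-cancer murine line (V79 or L929) to the IC50 in the cancer line. […] MTT was 0.5 mg/mL for 3 h, formazan dissolved in DMSO and read at 595 nm as % of control. IC50s were derived by nonlinear regression; triplicate, at least three repeats.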

[5] = Selective index, ratio of IC50 for chinese hamster V79 cells to IC50 for human MDA-MB-435 cells; in short: as §3
PC-3 [6] = experiment: Induction of lipid peroxidation in human PC3 cells assessed as increase in MDA levels at 2.5 to 10 uM after 24 hrs in absence of NAC by TBARS assay; assay type: functional, cell-based
In short: (§4)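 TBARS: cells were exposed 24 h, with or without 24 h prior 5 mM NAC, and lysed in Tris-HCl. Lysate was heated with TCA/0.25 M HCl and 6.7 mg/mL TBA for 15 min at 100 °C, centrifuged, and read at 532 nm. Hydrolyzed tetramethoxypropane served as standard, with values normalized to protein. H2O2 (10 µM) was the positive control. Three independent experiments in triplicate; ANOVA/Tukey.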

HCT-116 [7] = experiment: Induction of lipid peroxidation in human HCT116 cells assessed as increase in MDA levels at 2.5 to 10 uM after 24 hrs in absence of NAC by TBARS assay; assay type: functional, cell-based; in short: as §4
SF-295 [8] = experiment: Induction of oxidative stress in human SF295 cells assessed as total GSH levels at 5 uM treated 24 hrs post NAC addition measured after 24 hrs by spectrophotometric analysis (reference value: 3.16 +/- 0.21 microg/mg); assay type: functional; in short: as §1
SF-295 [9] = experiment: Induction of oxidative stress in human SF295 cells assessed as total GSSG levels at 5 uM after 24 hrs by spectrophotometric analysis (reference value: 1.31 +/- 0.55 microg/mg); assay type: functional
HCT-116 [10] = experiment: Induction of oxidative stress in human HCT116 cells assessed as total intracellular thiol levels at 5 uM after 24 hrs by spectrophotometric analysis (reference value: 5.02 +/- 0.91 microg/mg); assay type: functional
HCT-116 [11] = experiment: Induction of oxidative stress in human HCT116 cells assessed as total intracellular thiol levels at 5 uM treated 24 hrs post NAC addition measured after 24 hrs by spectrophotometric analysis (reference value: 5.02 +/- 0.91 microg/mg); assay type: functional
HCT-116 [12] = experiment: Induction of oxidative stress in human HCT116 cells assessed as total GSSG levels at 5 uM after 24 hrs by spectrophotometric analysis (reference value: 1.19 +/- 0.37 microg/mg); assay type: functional
L929 [13] = experiment: Induction of oxidative stress in mouse L929 cells assessed as total intracellular thiol levels at 5 uM after 24 hrs by spectrophotometric analysis (reference value: 4.87 +/- 0.25 microg/mg); assay type: cell-based; settings: l929, 24 h
L929 [14] = experiment: Induction of oxidative stress in mouse L929 cells assessed as total GSH levels at 5 uM after 24 hrs by spectrophotometric analysis (reference value: 3.76 +/- 0.51 microg/mg); assay type: cell-based; settings: l929, 24 h
SF-295 [15] = experiment: Cytotoxicity against human SF295 cells after 24 hrs in presence of GSH-OEt by MTT assay; assay type: functional, cell-based; settings: SF-295, 24 h
In short: (§5)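 24 h MTT exposure (0.04–40.92 µM in 0.1% DMSO), with or without co-treatment with GSH ethyl ester (15 mM) to gauge the ROS contribution. MTT was 0.5 mg/mL for 3 h, with formazan dissolved in DMSO and absorbance at 595 nm expressed as % of control. Triplicate, repeated at least three times.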

HCT-116 [16] = experiment: Cytotoxicity against human HCT116 cells after 24 hrs in absence of GSH-OEt by MTT assay; assay type: functional, cell-based; settings: HCT-116, 24 h; in short: as §5
HCT-116 [17] = experiment: Geno-toxicity in human HCT116 cells assessed as induction of DNA damage at 2.5 to 10 uM after 24 hrs in absence of NAC by alkaline comet assay; assay type: functional, cell-based
In short: (§6)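 Alkaline comet assay after 24 h at 2.5, 5 and 10 µM, with or without 24 h pretreatment with 5 mM NAC. Cells were trypsinized and embedded in 0.75% low-melting agarose, then lysed at pH 10, 4 °C, ≥1 h. DNA was unwound 20 min at pH >13 and electrophoresed 20 min at 25 V, 300 mA (0.86 V/cm), then stained with ethidium bromide. 100 cells (2 slides) were scored in classes 0–4 for a damage index. Mean ± SEM, three independent experiments in triplicate.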

L929 [18] = experiment: Geno-toxicity in mouse L929 cells assessed as induction of DNA damage at 2.5 to 10 uM after 24 hrs in absence of NAC by alkaline comet assay; assay type: cell-based; settings: l929, 24 h; in short: as §6
L929 [19] = experiment: Geno-toxicity in mouse L929 cells assessed as induction of DNA damage at 2.5 to 10 uM treated 24 hrs post NAC addition measured after 24 hrs by alkaline comet assay; assay type: cell-based; settings: l929, 24 h; in short: as §6
[20] = Drug uptake in mitochondria of human PC3 cells at 5 uM after 10 mins by MitoTracker Red dye-based confocal microscopic analysis; assay type: ADME, cell-based; settings: pc-3, 10 min
In short: (§7)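 PC3 cells were grown in DMEM with 10% FBS, antibiotics and 2 mM L-glutamine at 37 °C, 5% CO2. Cells were incubated with compound (5 µM) plus LysoTracker Red or MitoTracker Red for 10 min at 37 °C. Live cells were imaged in phenol red-free DMEM by confocal microscopy with a 40X oil objective, exciting at 488 nm (compound) and 543 nm (tracker dyes).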

[21] = Drug uptake in lysosomes of human PC3 cells at 5 uM after 10 mins by LysoTracker Red dye-based confocal microscopic analysis; assay type: ADME, cell-based; settings: pc-3, 10 min; in short: as §7

IC50 (PC-3 [2]): 380 nM | Activity (L929 [13]): 3.5 µg/mg | Activity (L929 [14]): 1.15 µg/mg | Drug uptake [20]: Metabolite_Notdetected | Drug uptake [21]: Metabolite_Notdetected
SMILES: CC1(C)OC2=C(C(=O)C(=O)c3ccccc32)C1n1cc(CNC2=[N+]3C(=C(c4ccccc4)c4ccc(Cl)n4[B-]3(F)F)C=C2)nn1 (configuration not stated)
Activity (PC-3 [1]): 3.13 µg/mg | IC50 (SF-295 [3]): 280 nM | IC50 (V79): 650 nM | Ratio IC50 [4]: 2.3 | Ratio IC50 [5]: 0.8 | Activity (PC-3 [6]): Active | Activity (HCT-116 [7]): Active | Activity (SF-295 [8]): 3.47 µg/mg | Activity (SF-295 [9]): 2.09 µg/mg | Activity (HCT-116 [10]): 3.81 µg/mg | Activity (HCT-116 [11]): 5.12 µg/mg | Activity (HCT-116 [12]): 2.01 µg/mg | IC50 (SF-295 [15]): 9810 nM | IC50 (HCT-116 [16]): 5280 nM | Activity (HCT-116 [17]): Active | Activity (L929 [18]): Toxic | Activity (L929 [19]): Toxic

From ChEMBL document CHEMBL4043182, “On the synthesis of quinone-based BODIPY hybrids: New insights on antitumor activity and mechanism of action in cancer cells” (Bioorg Med Chem Lett, 2017)
